Source: article PMC6447837 (Cancer Science, 2019)

Tests used:
A375 = assay: MTT antiviability assay; type: cell-based; details: Homo sapiens, A-375, 72 h
Bxpc‐3 cells [1] = assay: Wound healing assay; type: cell-based, human; details: 18 hours
Capan‐2 = assay: MTT antiviability assay; type: cell-based; details: Homo sapiens, Capan-2, 72 h
Src = Src (Homo sapiens, UniProt P12931); type: cell-based; details: 12 hours, western blot
Aspc‐1 = assay: MTT antiviability assay; type: cell-based; details: Homo sapiens, ASPC1, 72 h
Fyn = Fyn (Homo sapiens, UniProt P06241); assay: Radiometric kinase IC50 assay; type: biochemical
Chain of Fyn (P06241 whole entry): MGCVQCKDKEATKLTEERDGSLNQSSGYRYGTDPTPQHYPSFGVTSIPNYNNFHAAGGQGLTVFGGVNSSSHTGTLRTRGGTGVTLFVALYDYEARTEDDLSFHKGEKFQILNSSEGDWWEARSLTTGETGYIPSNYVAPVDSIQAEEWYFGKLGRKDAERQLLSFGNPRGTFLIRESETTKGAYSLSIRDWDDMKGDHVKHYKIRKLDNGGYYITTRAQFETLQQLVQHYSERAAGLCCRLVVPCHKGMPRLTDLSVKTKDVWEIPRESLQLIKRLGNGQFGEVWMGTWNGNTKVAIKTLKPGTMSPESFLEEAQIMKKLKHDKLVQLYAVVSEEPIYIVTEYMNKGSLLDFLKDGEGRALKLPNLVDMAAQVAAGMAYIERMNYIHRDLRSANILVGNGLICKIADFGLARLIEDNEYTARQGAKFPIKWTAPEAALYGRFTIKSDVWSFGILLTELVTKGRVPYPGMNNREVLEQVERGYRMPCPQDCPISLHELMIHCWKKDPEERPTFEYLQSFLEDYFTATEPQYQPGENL

HL‐60 = details: HL‐60, Acute myeloid leukemia; mean ± SD; ref Zhang et al (2016) 35; cited from earlier work
HPAF‐II = assay: MTT antiviability assay; type: cell-based; details: Homo sapiens, 72 h
Bxpc‐3 = assay: MTT antiviability assay; type: cell-based; details: Homo sapiens, BXPC-3, 72 h
KG‐1a = assay: MTT antiviability assay; type: cell-based; details: Homo sapiens, 72 h
BT474 = details: BT474, Breast cancer; ref Zhang et al (2016) 35; cited from earlier work
PANC‐1 = assay: MTT antiviability assay; type: cell-based; details: Homo sapiens, PANC-1, 72 h
Yes = Yes (Homo sapiens, UniProt P07947); assay: Radiometric kinase IC50 assay; type: biochemical
Chain of Yes (P07947 whole entry): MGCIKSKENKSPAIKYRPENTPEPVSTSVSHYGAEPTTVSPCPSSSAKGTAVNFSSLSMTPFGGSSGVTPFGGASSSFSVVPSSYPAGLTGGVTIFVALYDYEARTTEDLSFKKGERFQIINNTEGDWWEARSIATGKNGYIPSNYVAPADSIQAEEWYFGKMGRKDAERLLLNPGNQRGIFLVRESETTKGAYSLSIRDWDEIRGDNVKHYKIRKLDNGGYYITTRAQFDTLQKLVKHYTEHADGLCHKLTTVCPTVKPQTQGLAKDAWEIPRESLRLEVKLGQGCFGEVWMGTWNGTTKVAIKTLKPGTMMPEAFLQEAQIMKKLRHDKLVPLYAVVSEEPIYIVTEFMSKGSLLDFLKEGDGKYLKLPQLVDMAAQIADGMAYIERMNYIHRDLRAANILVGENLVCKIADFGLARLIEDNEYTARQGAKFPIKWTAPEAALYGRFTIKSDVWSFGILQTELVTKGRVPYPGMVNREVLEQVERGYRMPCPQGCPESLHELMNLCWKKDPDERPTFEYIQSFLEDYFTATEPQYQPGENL

ERK = assay: Western blot, ERK phosphorylation; type: cell-based, human; details: Aspc‐1 and Bxpc‐3 cells, 12 hours
Procedure, shortened: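 Aspc-1 and Bxpc-3 cells were grown overnight in complete medium and treated with test compound for 12 h. Cells were lysed in RIPA buffer and protein was quantified. Lysates were run on SDS-PAGE and transferred to PVDF, then blocked 2 h in TBS-T with 5% non-fat milk. Blots were probed for pAKT Ser473, pERK Thr202/Tyr204, pSTAT3 Tyr705, the matching total proteins and β-actin. Detection was by enhanced chemiluminescence.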

NCI‐N87 = assay: MTT antiviability assay; type: cell-based; details: Homo sapiens, NCI-N87, 72 h
FOSL1 = assay: Western blot, FOSL1 expression in intact cells; type: cell-based, human; details: 12 hours
MDA‐MB‐436 = assay: MTT antiviability assay; type: cell-based; details: Homo sapiens, MDA-MB-436, 72 h
Aspc‐1 cells [2] = assay: Annexin V/PI apoptosis assay; type: cell-based, human; details: 24 hours
Procedure, shortened: (§1)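 Cells were treated with a range of concentrations for 24 hours, washed with PBS, then stained with annexin V‑FITC and propidium iodide for 15 minutes in the dark. […] Early (annexin V) and late (PI) apoptotic cells are reported as percentages, mean of n = 3 with SD.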

COLO‐205 = assay: MTT antiviability assay; type: cell-based; details: Homo sapiens, COLO 205, 72 h
HepG2 = details: HepG2, Hepatocarcinoma; ref Zhang et al (2016) 35; cited from earlier work
[3] = Body weight during treatment in xenograft models; type: in vivo, NOD‐SCID mice; details: Aspc‐1 and Bxpc‐3 xenograft models; 20 or 40 mg/kg/d p.o., 18 days
Procedure, shortened: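 Six‑week‑old female NOD‑SCID mice received 5 × 10⁶–1 × 10⁷ cells s.c. in the right flank and were grouped (6 per group) at about 200 mm³. Test compound in 25% (v/v) PEG400 plus 5% DMSO in deionized water was given by oral gavage once daily for 18 days, alongside vehicle controls. Mean body weight with SD was recorded.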

Aspc‐1 xenograft = assay: Subcutaneous xenograft model; type: in vivo, NOD‐SCID mice; details: Aspc‐1 model
Procedure, shortened: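 Female NOD‑SCID mice bearing s.c. right‑flank tumors (5 × 10⁶–1 × 10⁷ cells injected) were randomized at 100–200 mm³ (6–7 per group). They received test compound in 25% PEG400/5% DMSO/water by oral gavage once daily for 18 days, or vehicle. Tumors were measured by caliper every 3 days, with volume = length × width² × 0.5.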

Aspc‐1 cells [4] = assay: Transwell invasion assay; type: cell-based, human
Procedure, shortened: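 Inserts were precoated with polymerized collagen type I. Cells were seeded on the insert bottom in serum‑free medium with serial dilutions of test compound or vehicle, with 10% FBS medium in the lower chamber. After one day, cells were stained with calcein‑AM and optical sections taken at 10‑μm intervals. Invasion was scored as cells moving >20 μm into collagen; n = 3, mean with SD.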

HT29 = details: HT29, Colorectal carcinoma; mean ± SD; ref Zhang et al (2016) 35; cited from earlier work
cleaved caspase‐3 = assay: Immunohistochemistry of xenograft tumor tissues; type: in vivo, NOD‐SCID mice; details: xenograft models; LY‐1816 40 mg/kg/d p.o., gemcitabine 80 mg/kg/wk; IHC
Procedure, shortened: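 Aspc‑1 or Bxpc‑3 s.c. tumors in NOD‑SCID mice were dosed p.o. daily from about 200 mm³, with vehicle controls. At study end, tumors were resected. Frozen sections were immunostained and imaged by light microscopy, and cleaved caspase‑3‑positive cells were counted.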

SW1990 = assay: MTT antiviability assay; type: cell-based; details: Homo sapiens, SW1990, 72 h
PC‐9 = details: PC‐9, Lung cancer; mean ± SD; ref Zhang et al (2016) 35; cited from earlier work
Bxpc‐3 cells [5] = assay: Annexin V/PI apoptosis assay; type: cell-based, human; details: 24 hours
Procedure, shortened: as §1

RAMOS = details: Lymphoma, ref Zhang et al (2016) 35; cited from earlier work
plc/prf/5 = details: plc/prf/5, Hepatocarcinoma; ref Zhang et al (2016) 35; cited from earlier work

Chain of Src (P12931 whole entry): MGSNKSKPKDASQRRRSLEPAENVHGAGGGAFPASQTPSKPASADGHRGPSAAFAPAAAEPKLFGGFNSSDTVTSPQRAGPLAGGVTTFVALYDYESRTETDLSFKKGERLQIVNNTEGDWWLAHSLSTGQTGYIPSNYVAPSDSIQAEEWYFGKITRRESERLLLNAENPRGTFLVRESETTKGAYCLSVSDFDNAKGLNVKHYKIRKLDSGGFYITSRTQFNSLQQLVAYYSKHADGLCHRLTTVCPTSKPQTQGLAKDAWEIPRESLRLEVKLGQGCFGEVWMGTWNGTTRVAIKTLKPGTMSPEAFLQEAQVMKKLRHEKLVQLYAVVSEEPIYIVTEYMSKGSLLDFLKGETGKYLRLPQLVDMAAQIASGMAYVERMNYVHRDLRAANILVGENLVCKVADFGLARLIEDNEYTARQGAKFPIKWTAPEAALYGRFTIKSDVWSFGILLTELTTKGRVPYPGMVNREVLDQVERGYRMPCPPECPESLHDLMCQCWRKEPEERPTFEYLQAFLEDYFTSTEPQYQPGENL

Cc1ccc(NC(=O)c2ccc(C)c(C(F)(F)F)c2)cc1C#Cc1nn(C2CCC(O)CC2)c2ncnc(N)c12 (stereo not drawn) [LY‐1816, N‐(3‐((4‐amino‐1‐(4‐hydroxycyclohexyl)‐1H‐pyrazolo[3,4‐d]pyrimidin‐3‐yl)ethynyl)‐4‐methylphenyl)‐4‐methyl‐3‐(trifluoromethyl)benzamide]
IC50 (A375): 134 ± 2 nM | cell migration (Bxpc‐3 cells [1]): dose‐dependently reduced cell migration | IC50 (Capan‐2): 97 ± 14 nM | phosphorylation of Src (Src; 10 PDAC cell lines): potently inhibited the phosphorylation of Src | Src phosphorylation (Src; HT29 and HCT116 cells): relatively weak potency | IC50 (Aspc‐1): 54 ± 8 nM | IC50 (Fyn): 6 nM | IC50 (HL‐60): 31 ± 12 nM | IC50 (HPAF‐II): 215 ± 31 nM | IC50 (Bxpc‐3): 58 ± 11 nM | IC50 (KG‐1a): > 10000 nM | IC50 (BT474): > 10000 nM | IC50 (PANC‐1): 123 ± 15 nM | IC50 (Yes): 1 nM | phosphorylation of ERK (ERK): very weak or no impact on the phosphorylation of ERK and AKT | IC50 (NCI‐N87): 147 ± 44 nM | FOSL1 expression (FOSL1; 10 PDAC cell lines): downregulated the FOSL1 expression | FOSL1 expression (FOSL1; HT29 and HCT116 cells): relatively weak potency | IC50 (MDA‐MB‐436): > 10000 nM | apoptosis (annexin V and PI‐positive populations) (Aspc‐1 cells [2]): significantly increased the annexin V and PI‐positive populations | IC50 (COLO‐205): 17 ± 1 nM | IC50 (HepG2): > 10000 nM | body weight [3]: no significant decrease in body weight | tumor‐inhibition rate (Aspc‐1 xenograft; 40 mg/kg daily, orally, 18 days): > 90% | antitumor activity (Aspc‐1 xenograft; LY‐1816 20 or 40 mg/kg/d p.o., dasatinib 40 mg/kg/d p.o., gemcitabine 80 mg/kg once a week): dose‐dependent tumor inhibitory activities | cell invasion (Aspc‐1 cells [4]): significantly suppressed the invasion | IC50 (HT29): 231 ± 12 nM | cleaved caspase‐3 stain in tumor tissues (cleaved caspase‐3): considerable ability to induce apoptosis | IC50 (SW1990): 42 ± 53 nM | IC50 (PC‐9): 152 ± 41 nM | apoptosis (annexin V and PI‐positive populations) (Bxpc‐3 cells [5]): significantly increased the annexin V and PI‐positive populations | IC50 (RAMOS): ~10000 nM | IC50 (plc/prf/5): ~10000 nM
